For one assay, the system named is JNK2. Conditions: cited from earlier work.
The test system of the next assay is JNK3. The settings on record: cited from earlier work.
A further assay addresses JNK3α1L144I (Homo sapiens, UniProt P53779, L144I). In words: HTRF enzyme inhibition assay, JNK3 L144I mutant. Conditions: read-out: Km value of ATP for JNK3 L144I. The format is biochemical. The method, boiled down:
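Human JNK3 39–402 L144I, made by PCR mutagenesis and expressed like WT, activated for 2 h at 30°C with MKK4/MKK7 (100 nM each) in HEPES pH 7.5, MgCl2, DTT, 200 μM ATP; activation checked by MS and Western. HTRF at 0.75 nM enzyme, 0.5 μM biotinylated FL-ATF-2, 1.25 μM ATP, 1 h. Top concentration 10,000 nM.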
(In general: In TR-FRET formats the signal depends on donor and acceptor labels being close together.)

The term Km denotes the concentration of substrate that gives half-maximal velocity.

Sequence of JNK3α1L144I (P53779 39-402 L144I): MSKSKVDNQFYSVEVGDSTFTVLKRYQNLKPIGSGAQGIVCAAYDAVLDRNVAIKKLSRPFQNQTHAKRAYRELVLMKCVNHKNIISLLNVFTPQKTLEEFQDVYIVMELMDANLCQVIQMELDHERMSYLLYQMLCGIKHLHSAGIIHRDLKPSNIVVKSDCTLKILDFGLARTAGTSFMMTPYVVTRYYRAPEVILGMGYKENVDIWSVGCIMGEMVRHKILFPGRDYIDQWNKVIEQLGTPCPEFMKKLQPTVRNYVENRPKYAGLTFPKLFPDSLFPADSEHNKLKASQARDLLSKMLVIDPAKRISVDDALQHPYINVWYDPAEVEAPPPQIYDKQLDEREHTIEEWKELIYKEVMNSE

Take `Cn1c(NC[C@@H](N)Cc2ccccc2)nc(-c2ccncc2)c(-c2ccc3ccccc3c2)c1=O` [AMG-548]: the “Selectivity for JNK2 compared to JNK1” value in the assay with JNK2 was 294 fold. Also, in the assay on JNK3, the “Selectivity for JNK3 compared to JNK1” value is 188 fold.

On to `Nc1ncnc2c1ncn2[C@@H]1O[C@H](COP(=O)(O)OP(=O)(O)OP(=O)(O)O)[C@@H](O)[C@H]1O` [ATP], for which the Km on JNK3α1L144I is 2.9 µM.

The values are drawn from PMC4306959 (Scientific Reports, 2015).
